Experimental data taken from publication PMC6614152 (Clinical Pharmacokinetics, 2019).
Where “and” joins values, the source holds several entries; their conditions need not be identical. Equal entries are not always repeated. Entries after “also recorded” stand apart in the source; their conditions may differ. Where two headings read alike, the source gives them in different places.

Tests used:
CYP2D6 = settings: in vitro data; cited from earlier work
[1] = cited from earlier work
CYP3A = settings: strong CYP3A inhibitor ketoconazole; cited from earlier work
moderate to severe RA = settings: monotherapy or in combination with csDMARDs; cited from earlier work
[2] = format: in vivo, humans
[3] = Population pharmacokinetic analysis; format: in vivo, humans
Summary of the method: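 Nonlinear mixed-effects model (FOCEI) fitted to 29,372 plasma concentrations from 4170 healthy and RA subjects across 12 studies (IR 1–48 mg, ER 7.5–30 mg), quantified by LC-MS/MS. Two-compartment structure: IR first-order absorption with lag time, ER mixed zero/first-order absorption with lag time, linear elimination; combined additive/proportional residual error. Below-LLOQ values were set to LLOQ/2, with later post-dose ones censored. Co-medications were time-varying covariates. Checked by VPC (400 replicates) and ER pcVPC.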

[4] = cited from earlier work; remark: listed apart in the source
JAK1 = settings: in vitro cellular assays; cited from earlier work
[5] = RA subjects with bodyweight < 60 kg, steady state, simulated
[6] = RA subjects with bodyweight > 100 kg, steady state, simulated
[7] = final model, population estimate (%RSE), outliers excluded
[8] = healthy subjects, ER formulation, population estimate

AUC higher relative to subjects with a bodyweight of 60-100 kg [2, 5]: 5%
Cmax higher compared with subjects with a bodyweight of 60-100 kg [2, 5]: 18%
AUC lower relative to subjects with a bodyweight of 60-100 kg [2, 6]: 5%
Cmax lower compared with subjects with a bodyweight of 60-100 kg [2, 6]: 18%
AUC higher compared with RA subjects with normal renal function ([2]; RA subjects with moderate renal impairment (CrCl 30 to < 60 mL/min)): 26%
time-dependent change in upadacitinib clearance with continued treatment ([3]; CWRES versus time): no time-dependent change
dose proportionality of bioavailability ([3]; ER dose range of 7.5-30 mg): dose-proportional
effect of pH-modifying medications on upadacitinib absorption from the ER formulation ([3]; ER formulation): no effect
Bioavailability of the extended-release formulation relative to the immediate-release formulation [3, 7]: 76.2% and 76%
ISV on CL/F in phase I [3, 7]: 21%
ISV on CL/F in phase II/III [3, 7]: 37%
ISV on Vc/F in phase I [3, 7]: 24%
ISV on Vc/F in phase II/III [3, 7]: 53%
apparent oral clearance [3, 8]: 53.7 L/h
steady-state volume of distribution (sum of the central and peripheral volume of distribution) [3, 8]: 294 L
correlation of baseline hsCRP with upadacitinib clearance ([3]; in vivo): not correlated
effect of methotrexate on upadacitinib pharmacokinetics ([3]; in vivo): not affect
effect of pH-modifying agents on upadacitinib pharmacokinetics ([3]; in vivo): not affect
higher estimated upadacitinib AUC in RA subjects compared with healthy subjects ([3]; in vivo): 33%
lower upadacitinib clearance in RA subjects compared with healthy subjects ([3]; in vivo): 25%
SMILES: CC[C@@H]1CN(C(=O)NCC(F)(F)F)C[C@@H]1c1cnc2cnc3[nH]ccc3n12 [upadacitinib, Upadacitinib]
contribution of CYP2D6 to upadacitinib metabolism (CYP2D6): potential minor contribution
functional half-life ([1]; IR formulation): 3 to 4 h
time at which peak plasma concentrations (Cmax) were reached ([1]; after ER dosing): 2 to 4 h
time at which peak plasma concentrations (Cmax) were reached ([1]; after IR dosing): 1 to 2 h
Cmax and Cmin of ER 15 and 30 mg once daily versus IR 6 mg and 12 mg twice daily [1]: comparable
daily AUC of ER 15 and 30 mg once daily versus IR 6 mg and 12 mg twice daily [1]: equivalent
terminal half-life ([1]; following administration of the IR or ER formulations): 6 to 16 h
upadacitinib dose eliminated unchanged in urine (renal pathway) ([1]; phase I study): Approximately 20%
linearity of pharmacokinetics ([1]; range of doses evaluated in phase I and II studies): linear pharmacokinetics
increase in upadacitinib exposures with ketoconazole (CYP3A): approximately 75%
clinical signs and symptoms in subjects with moderate to severe RA compared with placebo or active comparators (moderate to severe RA): rapid and significant improvements; also recorded: significantly improved
effects of bodyweight and mild or moderate renal impairment on upadacitinib exposures ([3]; in vivo): statistically significant but non-clinically relevant effects; also recorded: Bodyweight and mild or moderate renal impairment had statistically significant but non-clinically relevant effects on upadacitinib exposures
effect of CYP2D6 metabolic phenotype on apparent oral clearance [4]: no effect
typical oral clearance in RA patients lower compared with healthy subjects [4]: 24%
selectivity for JAK1 over JAK2 (JAK1): approximately 60 fold
selectivity for JAK1 over JAK3 (JAK1): more than 100 fold
